The record followed here is article PMC10653054 (ACS Omega, 2023).

Structures are written as SMILES.

In this test the test system is normal human dermal fibroblast (HDF) cells. Description: MTT cytotoxicity assay, normal HDF cells. It is filed as cell-based. To be noted: 48 h, read-out: In vitro antiproliferative effects (IC50) HDF. The procedure, abridged:
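Cells came from the National Cell Bank of Iran and were grown in RPMI-1640 or DMEM with 10% FBS at 37 °C, 5% CO2 and 100% humidity. Test compounds in 0.1% DMSO (n = 3) were incubated 48 h, then MTT for 3 h, with formazan OD read at 570 nm. Controls were 0.1% DMSO (negative) and etoposide (positive). IC50 came from dose–response curves, mean ± SE of at least three independent experiments.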
As usually defined, the IC50 is the midpoint of a concentration-inhibition curve. Take `COC(=O)c1c(-c2ccccc2)c2n(c1C(=O)OC)CCn1cccc1-2` [5a, Dimethyl-1-phenyl-5,6-dihydrodipyrrolo[1,2-a:2′,1′-c]pyrazine-2,3-dicarboxylate]: the IC50 was more than 100 µM.

Consider `COC(=O)c1c(-c2ccccc2O)c2n(c1C(=O)OC)CCn1cccc1-2` [5b, Dimethyl-1-(2-hydroxyphenyl)-5,6-dihydrodipyrrolo[1,2-a:2′,1′-c]pyrazine-2,3-dicarboxylate], for which the IC50 is more than 100 µM.

As to `COC(=O)c1c(-c2cccc(O)c2)c2n(c1C(=O)OC)CCn1cccc1-2` [5c, Dimethyl-1-(3-hydroxyphenyl)-5,6-dihydrodipyrrolo[1,2-a:2′,1′-c]pyrazine-2,3-dicarboxylate], the IC50 was more than 100 µM. Then `COC(=O)c1c(-c2ccccc2C)c2n(c1C(=O)OC)CCn1cccc1-2` [5d, Dimethyl-1-(2-tolyl)-5,6-dihydrodipyrrolo[1,2-a:2′,1′-c]pyrazine-2,3-dicarboxylate], with more than 100 µM; and `COC(=O)c1c(-c2cccc(C)c2)c2n(c1C(=O)OC)CCn1cccc1-2` [5e, Dimethyl-1-(3-tolyl)-5,6-dihydrodipyrrolo[1,2-a:2′,1′-c]pyrazine-2,3-dicarboxylate], with more than 100 µM. Regarding `COC(=O)c1c(-c2ccc(C)cc2)c2n(c1C(=O)OC)CCn1cccc1-2` [5f, Dimethyl-1-(4-tolyl)-5,6-dihydrodipyrrolo[1,2-a:2′,1′-c]pyrazine-2,3-dicarboxylate], the IC50 was more than 100 µM. The figure for `COC(=O)c1c(-c2cccc(OC)c2)c2n(c1C(=O)OC)CCn1cccc1-2` [5g, Dimethyl-1-(3-methoxyphenyl)-5,6-dihydrodipyrrolo[1,2-a:2′,1′-c]pyrazine-2,3-dicarboxylate] is more than 100 µM; for `COC(=O)c1c(-c2ccc(OC)cc2)c2n(c1C(=O)OC)CCn1cccc1-2` [5h, Dimethyl-1-(4-methoxyphenyl)-5,6-dihydrodipyrrolo[1,2-a:2′,1′-c]pyrazine-2,3-dicarboxylate] it is more than 100 µM.

As to `COC(=O)c1c(-c2ccccc2F)c2n(c1C(=O)OC)CCn1cccc1-2` [5i, Dimethyl-1-(2-fluorophenyl)-5,6-dihydrodipyrrolo[1,2-a:2′,1′-c]pyrazine-2,3-dicarboxylate], the IC50 was more than 100 µM. In the case of `COC(=O)c1c(-c2ccc(F)cc2)c2n(c1C(=O)OC)CCn1cccc1-2` [5j, Dimethyl-1-(4-fluorophenyl)-5,6-dihydrodipyrrolo[1,2-a:2′,1′-c]pyrazine-2,3-dicarboxylate], the IC50 is more than 100 µM. As to `COC(=O)c1c(-c2cccc(Cl)c2)c2n(c1C(=O)OC)CCn1cccc1-2` [5k, Dimethyl-1-(3-chlorophenyl)-5,6-dihydrodipyrrolo[1,2-a:2′,1′-c]pyrazine-2,3-dicarboxylate], the IC50 is more than 100 µM.

In the case of `COC(=O)c1c(-c2ccc(Cl)cc2)c2n(c1C(=O)OC)CCn1cccc1-2` [5l, Dimethyl-1-(4-chlorophenyl)-5,6-dihydrodipyrrolo[1,2-a:2′,1′-c]pyrazine-2,3-dicarboxylate], the IC50 is more than 100 µM. The figure for `COC(=O)c1c(-c2cccc(Br)c2)c2n(c1C(=O)OC)CCn1cccc1-2` [5m, Dimethyl-1-(3-bromophenyl)-5,6-dihydrodipyrrolo[1,2-a:2′,1′-c]pyrazine-2,3-dicarboxylate] is more than 100 µM; for `COC(=O)c1c(-c2ccc(Br)cc2)c2n(c1C(=O)OC)CCn1cccc1-2` [5n, Dimethyl-1-(4-bromophenyl)-5,6-dihydrodipyrrolo[1,2-a:2′,1′-c]pyrazine-2,3-dicarboxylate] it is more than 100 µM. Then `COC(=O)c1c(-c2cccc([N+](=O)[O-])c2)c2n(c1C(=O)OC)CCn1cccc1-2` [5o, Dimethyl-1-(3-nitrophenyl)-5,6-dihydrodipyrrolo[1,2-a:2′,1′-c]pyrazine-2,3-dicarboxylate], with more than 100 µM; and `COC(=O)c1c(-c2ccc([N+](=O)[O-])cc2)c2n(c1C(=O)OC)CCn1cccc1-2` [5p, Dimethyl-1-(4-nitrophenyl)-5,6-dihydrodipyrrolo[1,2-a:2′,1′-c]pyrazine-2,3-dicarboxylate], with more than 100 µM; and `COC(=O)c1c(-c2ccc(O)c(OC)c2)c2n(c1C(=O)OC)CCn1cccc1-2` [5q, Dimethyl-1-(4-hydroxy-3-methoxyphenyl)-5,6-dihydrodipyrrolo[1,2-a:2′,1′-c]pyrazine-2,3-dicarboxylate], with more than 100 µM.

`COC(=O)c1c(-c2ccc(Cl)cc2Cl)c2n(c1C(=O)OC)CCn1cccc1-2` [5r, Dimethyl-1-(2,4-dichlorophenyl)-5,6-dihydrodipyrrolo[1,2-a:2′,1′-c]pyrazine-2,3-dicarboxylate]: the IC50 was more than 100 µM. The figure for `COC(=O)c1c(-c2cc(OC)c(OC)c(OC)c2)c2n(c1C(=O)OC)CCn1cccc1-2` [5s, Dimethyl-1-(3,4,5-trimethoxyphenyl)-5,6-dihydrodipyrrolo[1,2-a:2′,1′-c]pyrazine-2,3-dicarboxylate] is more than 100 µM.

Consider `O=c1[nH]nc(O)c2c(-c3ccccc3)c3n(c12)CCn1cccc1-3` [7a, 11-Hydroxy-12-phenyl-5,6-dihydropyrrolo[2″,1″:3′,4′]pyrazino[1′,2′:1,5]pyrrolo[2,3-d] pyridazin-8(9H)-one], for which the IC50 is more than 100 µM. The figure for `O=c1[nH]nc(O)c2c(-c3cccc(O)c3)c3n(c12)CCn1cccc1-3` [7b, 11-Hydroxy-12-(3-hydroxyphenyl)-5,6-dihydropyrrolo[2″,1″:3′,4′]pyrazino[1′,2′:1,5] pyrrolo[2,3-d]pyridazin-8(9H)-one] is more than 100 µM; for `Cc1ccccc1-c1c2n(c3c(=O)[nH]nc(O)c13)CCn1cccc1-2` [7c, 11-Hydroxy-12-(o-tolyl)-5,6-dihydropyrrolo[2″,1″:3′,4′]pyrazino[1′,2′:1,5]pyrrolo[2,3-d] pyridazin-8(9H)-one] it is more than 100 µM. Turning to `Cc1cccc(-c2c3n(c4c(=O)[nH]nc(O)c24)CCn2cccc2-3)c1` [7d, 11-Hydroxy-12-(m-tolyl)-5,6-dihydropyrrolo[2″,1″:3′,4′]pyrazino[1′,2′:1,5]pyrrolo[2,3-d] pyridazin-8(9H)-one], the IC50 is more than 100 µM.

Turning to `Cc1ccc(-c2c3n(c4c(=O)[nH]nc(O)c24)CCn2cccc2-3)cc1` [7e, 11-Hydroxy-12-(p-tolyl)-5,6-dihydropyrrolo[2″,1″:3′,4′]pyrazino[1′,2′:1,5]pyrrolo[2,3-d] pyridazin-8(9H)-one], the IC50 was more than 100 µM. Then `COc1cccc(-c2c3n(c4c(=O)[nH]nc(O)c24)CCn2cccc2-3)c1` [7f, 11-Hydroxy-12-(3-methoxyphenyl)-5,6-dihydropyrrolo[2″,1″:3′,4′]pyrazino[1′,2′:1,5] pyrrolo[2,3-d]pyridazin-8(9H)-one], with more than 100 µM; and `COc1ccc(-c2c3n(c4c(=O)[nH]nc(O)c24)CCn2cccc2-3)cc1` [7g, 11-Hydroxy-12-(4-methoxyphenyl)-5,6-dihydropyrrolo[2″,1″:3′,4′]pyrazino[1′,2′:1,5] pyrrolo[2,3-d]pyridazin-8(9H)-one], with more than 100 µM; and `O=c1[nH]nc(O)c2c(-c3ccc(F)cc3)c3n(c12)CCn1cccc1-3` [7h, 12-(4-Fluorophenyl)-11-hydroxy-5,6-dihydropyrrolo[2″,1″:3′,4′]pyrazino[1′,2′:1,5] pyrrolo[2,3-d]pyridazin-8(9H)-one], with more than 100 µM. For the molecule `O=c1[nH]nc(O)c2c(-c3cccc(Cl)c3)c3n(c12)CCn1cccc1-3` [7i, 12-(3-Chlorophenyl)-11-hydroxy-5,6-dihydropyrrolo[2″,1″:3′,4′]pyrazino[1′,2′:1,5]pyrrolo [2,3-d]pyridazin-8(9H)-one], the half-inhibitory concentration (IC50) is more than 100 µM. The figure for `O=c1[nH]nc(O)c2c(-c3ccc(Cl)cc3)c3n(c12)CCn1cccc1-3` [7j, 12-(4-Chlorophenyl)-11-hydroxy-5,6-dihydropyrrolo[2″,1″:3′,4′]pyrazino[1′,2′:1,5] pyrrolo[2,3-d]pyridazin-8(9H)-one] is more than 100 µM; for `O=c1[nH]nc(O)c2c(-c3cccc(Br)c3)c3n(c12)CCn1cccc1-3` [7k, 12-(3-Bromophenyl)-11-hydroxy-5,6-dihydropyrrolo[2″,1″:3′,4′]pyrazino[1′,2′:1,5]pyrrolo [2,3-d]pyridazin-8(9H)-one] it is more than 100 µM; for `O=c1[nH]nc(O)c2c(-c3ccc(Br)cc3)c3n(c12)CCn1cccc1-3` [7l, 12-(4-Bromophenyl)-11-hydroxy-5,6-dihydropyrrolo[2″,1″:3′,4′]pyrazino[1′,2′:1,5] pyrrolo[2,3-d]pyridazin-8(9H)-one] it is more than 100 µM. For `O=c1[nH]nc(O)c2c(-c3ccc([N+](=O)[O-])cc3)c3n(c12)CCn1cccc1-3` [7n, 11-Hydroxy-12-(4-nitrophenyl)-5,6-dihydropyrrolo[2″,1″:3′,4′]pyrazino[1′,2′:1,5] pyrrolo[2,3-d]pyridazin-8(9H)-one], the IC50 was more than 100 µM. As to `COc1cc(-c2c3n(c4c(=O)[nH]nc(O)c24)CCn2cccc2-3)ccc1O` [7o, 11-Hydroxy-12-(4-hydroxy-3-methoxyphenyl)-5,6-dihydropyrrolo[2″,1″:3′,4′]pyrazino [1′,2′:1,5]pyrrolo[2,3-d]pyridazin-8(9H)-one], the IC50 is more than 100 µM. The figure for `O=c1[nH]nc(O)c2c(-c3ccc(Cl)cc3Cl)c3n(c12)CCn1cccc1-3` [7p, 12-(2,4-Dichlorophenyl)-11-hydroxy-5,6-dihydropyrrolo[2″,1″:3′,4′]pyrazino [1′,2′:1,5]pyrrolo[2,3-d]pyridazin-8(9H)-one] is more than 100 µM. The figure for `COc1cc(-c2c3n(c4c(=O)[nH]nc(O)c24)CCn2cccc2-3)cc(OC)c1OC` [7q, 11-Hydroxy-12-(3,4,5-trimethoxyphenyl)-5,6-dihydropyrrolo[2″,1″:3′,4′]pyrazino [1′,2′:1,5]pyrrolo[2,3-d]pyridazin-8(9H)-one] is more than 100 µM. On to `COc1cc([C@@H]2c3cc4c(cc3[C@@H](O[C@@H]3O[C@@H]5CO[C@@H](C)O[C@H]5[C@H](O)[C@H]3O)[C@H]3COC(=O)[C@H]23)OCO4)cc(OC)c1O` [etoposide, reference compound], for which the IC50 is more than 100 µM.
